Scp-1 inhibitor = Scp-1 phosphatase inhibitors, primary screen, biochemical, colorimetric, uHTS. Recombinant Scp1, phosphopeptide, malachite green phosphate absorbance. inhibition, % at 20 µM. 340,000 compounds, 0.88% hits. AID 493091, 2011;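 active means inhibition above about 50% at 20 µM, limit read from the data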
Target sequence (Q9GZU7 76-261 limits assumed): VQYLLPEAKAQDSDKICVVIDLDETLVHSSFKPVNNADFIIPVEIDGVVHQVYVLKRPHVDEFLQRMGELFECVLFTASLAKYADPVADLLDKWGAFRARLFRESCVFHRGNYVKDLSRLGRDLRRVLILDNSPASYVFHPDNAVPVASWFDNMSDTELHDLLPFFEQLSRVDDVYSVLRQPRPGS
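Incubation: 45 min enzyme reaction at room temperature / System: truncated SCP-1 phosphatase (76-261aa) / Reagent: Phospho 17-mer peptide substrate / Buffer or medium: Acidic Tris acetate buffer with magnesium and detergent / Signal: absorbance at 630 nm / Doses: one concentration, 20 µM, with 1.0% DMSO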
NadD inh = inhibitors of S. aureus NadD, primary screen, biochemical, colorimetric, uHTS; Nicotinate-nucleotide adenylyltransferase NadD (Staphylococcus aureus N315); purified NadD enzyme, colorimetric absorbance read-out; inhibition, % at 20 µM; 360,000 compounds, 0.78% hits; AID 602399, 2012; in the data active means inhibition above about 26%
STEP block = STEP phosphatase inhibitors, primary screen, biochemical, fluorescence intensity, uHTS; 360,000 compounds, 0.25% hits; AID 588621, 2011; Tyrosine-protein phosphatase non-receptor type 5 (Homo sapiens), P54829; inhibition, % at 20 µM; recombinant STEP, OMFP fluorogenic substrate;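 active means inhibition at 20 µM, scaled per plate between control wells, above about 37%, limit read from the data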
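System: isolated STEP enzyme; schedule: 20 min enzyme reaction at room temperature, protected from light; medium: Bis-Tris buffer pH 6.0, 2.5 mM DTT, 0.005% Tween 20; signal: fluorescence, 480/540 nm; dosing: single compound dose of 20 µM, 1% DMSO final; also added: OMFP substrate, 25 µM final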
LMPTP block = LMPTP phosphatase inhibitors, primary screen, biochemical, fluorescence intensity, uHTS | recombinant LMPTP-A, OMFP fluorogenic substrate | inhibition, % at 20 µM | 360,000 compounds, 0.22% hits | AID 651560, 2012;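 active means compounds that cut the enzyme signal by at least half of the control window in the single-dose screen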
Target sequence (P24666 whole entry, looked up): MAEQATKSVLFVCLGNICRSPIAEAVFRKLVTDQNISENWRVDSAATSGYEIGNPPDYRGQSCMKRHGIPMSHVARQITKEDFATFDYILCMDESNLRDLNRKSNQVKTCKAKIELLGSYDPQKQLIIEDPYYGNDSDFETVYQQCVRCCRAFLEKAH
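Assay system: LMPTP-A enzyme. Input: 0.625 nM LMPTP-A final. Probe or stimulus: 400 µM OMFP. Compound dosing: single 20 µM dose. Schedule: 50 min dark incubation at room temperature. Detection: fluorescence intensity of OMFP turnover product. Read-out: percent inhibition versus substrate-only and uninhibited controls. Benchmarks: no-enzyme low control, uninhibited high control.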
rCAG binder = binders of r(CAG) RNA repeats, primary screen, biochemical, fluorescence; r(CAG) RNA repeat, TO-PRO-1 dye displacement fluorescence; inhibition, % at 3 µM; 370,000 compounds, 1.3% hits; AID 651821, 2012;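 active means inhibition above the plate cutoff, the mean of all test compounds on that plate plus 3 SD, cut at about 35% in these data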;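 further: higher means more dye released from RNA so lower well fluorescence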
Scp-1 conf = Scp-1 phosphatase inhibitors, retest, confirmation, biochemical, colorimetric, single concentration. shares compounds with Scp-1 inhibitor. recombinant SCP-1 catalytic domain, phosphate release, malachite green absorbance. inhibition, % at 20 µM. 2,500 compounds, 61% hits
MG interference = colorimetric readout interference by compounds, confirmation, artefact control for Scp-1 inhibitor project, biochemical, single concentration. apparent inhibition (interference), % at 20 µM. shares compounds with Scp-1 inhibitor. Colorimetric interference counterscreen, malachite green absorbance 630 nm. 2,500 tested, under 10 active;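 further: compounds added after enzyme reaction finished so only phosphate colour detection is probed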
Scp-1 Tm shift = Scp-1 binding by thermal shift, confirmation, orthogonal assay for Scp-1 inhibitor project, biophysical, differential scanning fluorimetry; shares compounds with Scp-1 inhibitor; Recombinant SCP1, Sypro Orange thermal shift Tm; thermal shift relative to vanadate control, % at 40 µM; 1,500 compounds, 25% hits; AID 540329, 2011;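 active means substances whose mean melting-temperature shift, as a percentage of the reference inhibitor's shift, reaches about 5.3%, limit read from the data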
Hits are given with their value. This is a sample that favours compounds with a hit; in the whole collection about 2.6% have one here.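 How the source made its calls, unless noted: active means inhibition of at least 30% at 20 µM; inactive means the rest.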

Results for O=C(N=Nc1c(O)[nH]c2ccc(Br)cc12)c1ccccc1-n1cccc1 ?
Scp-1 inhibitor: inactive; NadD inh: inactive; STEP block: inactive; LMPTP block: inactive; rCAG binder: inactive

How did COc1ccc(S[C@]2(C(=O)N(C)C)CC(=O)N(c3ccc(Cl)cc3)[C@@H]2c2ccc(OC)cc2)cc1 do in these assays?
rCAG binder: inactive

Results for CCCCN(C(=O)Cn1ncc(Cl)c(Cl)c1=O)c1c(N)n(CC(C)C)c(=O)[nH]c1=O ?
Scp-1 inhibitor: 81.7; NadD inh: inactive; STEP block: inactive; LMPTP block: inactive; Scp-1 conf: 76.1; MG interference: inactive; Scp-1 Tm shift: 6.2

Results for COC(=O)[C@]12C[C@H](CC(=O)NCc3cccc(C(F)(F)F)c3)C(=O)N(Cc3ccc(Cl)cc3Cl)C1=C[C@H](C(C)(C)C)O[C@@H]2C ?
rCAG binder: inactive

How did Cc1cccn2c(=O)c3cc(C(=O)NC4CCCC4)n(C)c3nc12 do in these assays?
Scp-1 inhibitor: 68; NadD inh: inactive; STEP block: inactive; LMPTP block: inactive; rCAG binder: inactive; Scp-1 conf: inactive; MG interference: inactive

Results for CC(C)(C)c1ccc(C#C[C@@H]2C=C[C@H]3OC(=O)CC/C=C/CCC(=O)OC[C@H]3O2)cc1 ?
rCAG binder: inactive

How did CC(C)c1ccc(NC(=O)Nc2nc(C(N)C(C)C)cs2)cc1 (stereo not drawn) do in these assays?
NadD inh: inactive; STEP block: inactive; LMPTP block: inactive; rCAG binder: inactive

How did C[N+](C)(C)c1ccc(/C=N/Nc2nc(Cl)c(C#N)c(Cl)c2Cl)cc1 do in these assays?
Scp-1 inhibitor: 53.1; NadD inh: inactive; STEP block: inactive; LMPTP block: inactive; rCAG binder: inactive; Scp-1 conf: inactive; MG interference: inactive

How did CCc1oc2ccccc2c1C(=O)CCN1CCCCC1 do in these assays?
Scp-1 inhibitor: 57.5; NadD inh: inactive; STEP block: inactive; LMPTP block: inactive; rCAG binder: inactive; Scp-1 conf: inactive; MG interference: inactive

Results for Cc1cccc(C2CC3(CC(C)(C)NC(=S)N3)Oc3cc(O)ccc32)c1 (stereo not drawn) ?
Scp-1 inhibitor: inactive; NadD inh: inactive; STEP block: inactive; LMPTP block: inactive; rCAG binder: inactive

Results for O=C1CCCN1CCCNC(=S)Nc1ccccc1Cl ?
Scp-1 inhibitor: inactive; NadD inh: inactive; STEP block: inactive; LMPTP block: inactive; rCAG binder: inactive; Scp-1 conf: inactive; MG interference: inactive

How did CCOC(=O)N1CCN(C(=O)C[C@@H]2C(=O)N(CCc3ccc(Cl)cc3)/C3=C/CCCCC[C@@]32C(=O)OCC)CC1 do in these assays?
rCAG binder: inactive

What do the screens show for `Cc1nc2nc(-c3ccccc3)cc(=O)n2[nH]1`?
Scp-1 inhibitor: inactive; NadD inh: inactive; STEP block: inactive; LMPTP block: inactive; rCAG binder: inactive

How did NS(=O)(=O)c1ccc(NC(=O)C2Cc3ccccc3CN2C(=O)c2ccco2)cc1 (stereo not drawn) do in these assays?
Scp-1 inhibitor: 60.9; NadD inh: inactive; STEP block: inactive; LMPTP block: inactive; rCAG binder: inactive; Scp-1 conf: 66.3; MG interference: inactive; Scp-1 Tm shift: 7.9

What do the screens show for `CCCCNC(=O)C1(C(C)=O)CC(C(=O)OCC)=NO1` (stereo not drawn)?
rCAG binder: inactive

What do the screens show for `Cc1cc(C)c(S(C)(=O)=O)c(N(C)NC(=O)c2c(F)cccc2F)n1`?
Scp-1 inhibitor: 68; NadD inh: inactive; STEP block: inactive; LMPTP block: inactive; rCAG binder: inactive; Scp-1 conf: inactive; MG interference: inactive

Results for COC(=O)C1CN(Cc2ccccc2)CCS(=O)(=O)N1Cc1cn(Cc2ccc(Cl)cc2)nn1 (stereo not drawn) ?
rCAG binder: inactive

What do the screens show for `Cc1cc(C)nc(SCC(=O)Nc2ccc(S(=O)(=O)Nc3nccs3)cc2)n1`?
Scp-1 inhibitor: inactive; NadD inh: inactive; STEP block: inactive; LMPTP block: inactive; rCAG binder: inactive

How did O=C(Nc1ccc(-c2csc(Nc3ccccc3)n2)cc1)c1ccccc1 do in these assays?
Scp-1 inhibitor: inactive; NadD inh: inactive; STEP block: inactive; LMPTP block: inactive; rCAG binder: inactive

How did COC(=O)C1=C(C)N(C)C(=NCC2CC2)NC1CCc1ccccc1 (stereo not drawn) do in these assays?
rCAG binder: inactive

What do the screens show for `Nc1c(Cl)cc(-c2csc(N3CCCC3c3nc4cc(Cl)c(Cl)cc4n3CCCO)n2)cc1Cl` (stereo not drawn)?
Scp-1 inhibitor: inactive; NadD inh: inactive; STEP block: inactive; LMPTP block: inactive; rCAG binder: inactive

What do the screens show for `CC(=O)Nc1ccc2c(O)cc(S(=O)(=O)O)cc2c1`?
Scp-1 inhibitor: 58.7; NadD inh: inactive; STEP block: inactive; LMPTP block: inactive; rCAG binder: inactive; Scp-1 conf: 46.3; MG interference: inactive; Scp-1 Tm shift: inactive

What do the screens show for `Cc1cccc(NC(=O)CNC(=O)c2ccc3nc[nH]c3c2)c1C`?
Scp-1 inhibitor: 68; NadD inh: inactive; STEP block: inactive; LMPTP block: inactive; rCAG binder: inactive; Scp-1 conf: 51; MG interference: inactive; Scp-1 Tm shift: inactive

How did CSc1ccc(CCNC(=O)CSc2ccsc2[N+](=O)[O-])cc1 do in these assays?
Scp-1 inhibitor: 51.3; NadD inh: inactive; STEP block: inactive; LMPTP block: inactive; rCAG binder: inactive; Scp-1 conf: 55.4; MG interference: inactive; Scp-1 Tm shift: 7.5

Results for O=C(Nc1nnc(-c2ccc(Cl)s2)o1)C1CC1 ?
Scp-1 inhibitor: 57; NadD inh: inactive; STEP block: inactive; LMPTP block: inactive; rCAG binder: inactive; Scp-1 conf: inactive; MG interference: inactive
